Laboratory results from publication PMC3970846 (Toxicology and applied pharmacology, 2013).
≈ marks a conversion by molar mass, not a printed value.

Tests used:
[1] = target: T1, 2B37v1 (Neotoma lepida, UniProt J7EWE1); assay: 7-BR O-debenzylation, reconstituted system; assay type: biochemical; details: enzyme 2B37v1
[2] = target: T2, 2B36v1 (Neotoma lepida, UniProt J7EWE5); assay: 7-BR O-debenzylation, reconstituted system; assay type: biochemical
[3] = target: T3, 2B37v2 V114I (Neotoma lepida, UniProt J9JD75, V114I, form not given); assay: 7-BR O-debenzylation, reconstituted system; assay type: biochemical; details: enzyme 2B37v2 V114I
[4] = target: T4, 2B37v2 R262K (Neotoma lepida, UniProt J9JD75, R262K, form not given); assay: 7-BR O-debenzylation, reconstituted system; assay type: biochemical; details: enzyme 2B37v2 R262K
[5] = target: T5, 2B37v2 (Neotoma lepida, UniProt J9JD75); assay: 7-BR O-debenzylation, reconstituted system; assay type: biochemical; details: enzyme 2B37v2
[6] = target: T6, 2B37v2 V480L (Neotoma lepida, UniProt J9JD75, V480L, form not given); assay: 7-BR O-debenzylation, reconstituted system; assay type: biochemical; details: enzyme 2B37v2 V480L
[7] = target: rat 2B1 (Rattus norvegicus, UniProt P00176, E2A/G22K/H23K/K25S/N29K/P24T/R27K); assay: 7-BR O-debenzylation, reconstituted system; assay type: biochemical; details: enzyme 2B1
[8] = Solubility limit in aqueous solutions; assay type: physicochemical
[9] = target: T7, 2B35v1 (Neotoma lepida, UniProt J7EVA5); assay: 7-BR O-debenzylation, reconstituted system; assay type: biochemical; details: substrate 7-BR; enzyme 2B35v1
T7 sequence (J7EVA5 22-491): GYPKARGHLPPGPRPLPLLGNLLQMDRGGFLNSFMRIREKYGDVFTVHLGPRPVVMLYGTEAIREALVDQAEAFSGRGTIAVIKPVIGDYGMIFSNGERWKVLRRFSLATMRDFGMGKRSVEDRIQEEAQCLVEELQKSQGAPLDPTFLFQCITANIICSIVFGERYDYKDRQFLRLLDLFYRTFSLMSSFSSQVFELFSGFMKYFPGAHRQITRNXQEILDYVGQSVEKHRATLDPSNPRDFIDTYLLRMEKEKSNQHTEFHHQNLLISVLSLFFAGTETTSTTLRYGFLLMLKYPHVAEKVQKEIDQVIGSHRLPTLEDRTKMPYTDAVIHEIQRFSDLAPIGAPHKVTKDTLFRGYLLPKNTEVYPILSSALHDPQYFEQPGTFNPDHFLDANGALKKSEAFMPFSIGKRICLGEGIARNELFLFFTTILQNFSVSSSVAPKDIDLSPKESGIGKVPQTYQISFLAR
Method in brief: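 Same His4-tagged enzyme and purification, and same reconstituted system (P450:rat reductase:rat b5 1:4:2). 7-BR 0–10 μM in 50 mM HEPES pH 7.4, 15 mM MgCl2. NADPH 1 mM final started the reaction, 10 min at 37 °C, then methanol quench. Resorufin read at ex 550/em 580 nm, calibrated daily with 0–2 μM resorufin. Steady-state parameters from Michaelis-Menten regression.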

[10] = target: T8, 2B37v1 K262R (Neotoma lepida, UniProt J7EWE1, K262R, form not given); assay: 7-BR O-debenzylation, reconstituted system; assay type: biochemical; details: enzyme 2B37v1 K262R
[11] = target: T2, 2B36v1; assay: 7-EFC O-deethylation, reconstituted system; assay type: biochemical; details: enzyme 2B36v1
[12] = target: T3, 2B37v2 V114I; assay: 7-EFC O-deethylation, reconstituted system; assay type: biochemical; details: enzyme 2B37v2 V114I
[13] = target: T1, 2B37v1; assay: 7-EFC O-deethylation, reconstituted system; assay type: biochemical
[14] = target: T5, 2B37v2; assay: 7-EFC O-deethylation, reconstituted system; assay type: biochemical
[15] = target: T4, 2B37v2 R262K; assay: 7-EFC O-deethylation, reconstituted system; assay type: biochemical
[16] = target: 2B37v2 V114I/V480L (Neotoma lepida, UniProt J9JD75, V114I/V480L, form not given); assay: 7-EFC O-deethylation, reconstituted system; assay type: biochemical; details: enzyme 2B37v2 V114I/V480L
[17] = target: T7, 2B35v1; assay: 7-EFC O-deethylation, reconstituted system; assay type: biochemical; details: substrate 7-EFC; enzyme 2B35v1
Method in brief: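 Enzyme with C-terminal His4 tag, expressed in TOPP3 cells and purified on Ni-NTA then CM-Sepharose. Reconstituted with rat NADPH-P450 reductase and rat cytochrome b5 (P450:reductase:b5 1:4:2). 7-EFC 0–150 μM in 50 mM HEPES pH 7.4, 15 mM MgCl2. Started with 1 mM NADPH, 10 min at 37 °C, quenched with ice-cold acetonitrile, diluted into 0.1 M Tris pH 9.0. 7-HFC read at ex 410/em 510 nm, calibrated daily with 0–2 μM HFC. Michaelis-Menten fit.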

[18] = target: T8, 2B37v1 K262R; assay: 7-EFC O-deethylation, reconstituted system; assay type: biochemical
[19] = target: T6, 2B37v2 V480L; assay: 7-EFC O-deethylation, reconstituted system; assay type: biochemical; details: enzyme 2B37v2 V480L
[20] = test system: human 2B6; details: ref Talakad et al., 2009; cited from earlier work
[21] = target: T7, 2B35v1; details: read-out: (+)-α-pinene spectral binding KS; enzyme 2B35v1; 25 °C
[22] = target: T5, 2B37v2; details: read-out: (+)-α-pinene spectral binding KS; enzyme 2B37v2; 25 °C
[23] = ref Sridhar et al., 2012; cited from earlier work
[24] = target: T1, 2B37v1; details: read-out: (+)-α-pinene spectral binding KS; enzyme 2B37v1; 25 °C
[25] = target: T9, rat 2B1 (Rattus norvegicus, UniProt P00176, E2A/G22K/H23K/K25S/N29K/P24T/R27K); assay type: binding
T9 sequence (P00176 with tags, fused parts or gaps limits assumed): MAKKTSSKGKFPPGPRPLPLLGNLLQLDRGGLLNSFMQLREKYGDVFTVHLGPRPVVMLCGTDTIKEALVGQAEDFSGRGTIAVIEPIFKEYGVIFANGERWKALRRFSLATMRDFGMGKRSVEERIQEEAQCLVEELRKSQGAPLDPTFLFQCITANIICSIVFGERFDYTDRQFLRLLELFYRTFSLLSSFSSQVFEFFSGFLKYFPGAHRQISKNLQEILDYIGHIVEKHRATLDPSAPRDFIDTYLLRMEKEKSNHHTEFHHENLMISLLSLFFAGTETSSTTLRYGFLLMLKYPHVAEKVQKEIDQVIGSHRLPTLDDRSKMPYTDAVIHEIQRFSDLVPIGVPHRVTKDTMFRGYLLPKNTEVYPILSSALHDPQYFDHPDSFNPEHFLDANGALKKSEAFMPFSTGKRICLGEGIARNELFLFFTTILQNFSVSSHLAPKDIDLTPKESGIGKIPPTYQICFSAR

[26] = target: T2, 2B36v1; details: read-out: (+)-α-pinene spectral binding KS; enzyme 2B36v1; 25 °C
[27] = test system: CCOc1ccc2c(C(F)(F)F)cc(=O)oc2c1; assay: 7-EFC O-deethylation, reconstituted system; assay type: biochemical, rat; details: other: enzyme 2B1; 37.0 °C
[28] = read-out: 7-BR O-debenzylation KM
[29] = read-out: 7-EFC O-deethylation KM

O=c1ccc2nc3ccc(OCc4ccccc4)cc3oc-2c1 [7-BR, 7-benzyloxyresorufin]
7-BR O-debenzylation kcat [1]: 0.16 ± 0.04 min^−^1 | Km [1, 28]: 7.2 ± 0.6 µM | efficiency for 7-BR O-debenzylation relative to 2B1 ([2]; 2B36v1 as fraction of 2B1): 1/40 | 7-BR O-debenzylation kcat ([2]; enzyme 2B36v1): 0.10 ± 0.03 min^−^1 | Km ([2]; read-out: 7-BR O-debenzylation KM, enzyme 2B36v1): 1.7 ± 0.3 µM | 7-BR O-debenzylation kcat [3]: 0.13 ± 0.01 min^−^1 | Km [3, 28]: 5.7 ± 1 µM | 7-BR O-debenzylation kcat [4]: 0.18 ± 0.05 min^−^1 | Km [4, 28]: 9.2 ± 0.7 µM | 7-BR O-debenzylation kcat [5]: 0.25 ± 0.06 min^−^1 | Km [5, 28]: 9.5 ± 0.5 µM | 7-BR O-debenzylation kcat [6]: 0.47 ± 0.08 min^−^1 | Km [6, 28]: 4.5 ± 0.7 µM | 7-BR O-debenzylation kcat [7]: ~ 4.5 min^−^1 | solubility [8]: ~10 µM (≈ 3.03 µg/mL) | O-dealkylation products [9]: not detected | 7-BR O-debenzylation kcat [10]: 0.15 ± 0.07 min^−^1 | Km [10, 28]: 8.1 ± 0.7 µM

CCOc1ccc2c(C(F)(F)F)cc(=O)oc2c1 [7-EFC, 7-ethoxy-4-(trifluoromethyl)coumarin]
7-EFC O-deethylation kcat [11]: 3.3 ± 1.0 min^−^1 | Km [11, 29]: 18.3 ± 7 µM | 7-EFC O-deethylation kcat [12]: 6.3 ± 1.9 min^−^1 | Km [12, 29]: 120 ± 2 µM | 7-EFC KM lower than 2B1 ([13]; 2B37v1 vs 2B1): ~ 25% | 7-EFC catalytic efficiency higher than for 2B1 ([13]; 2B37v1 vs 2B1): ~ 1.8 fold | 7-EFC kcat higher than that for 2B1 ([13]; 2B37v1 vs 2B1): ~ 1.4 fold | kcat for 7-EFC-O-deethylation greater than that of 2B1 ([13]; 2B37v1 vs 2B1): ~ 50% | 7-EFC O-deethylation kcat ([13]; enzyme 2B37v1): 10.0 ± 0.3 min^−^1 | Km ([13]; read-out: 7-EFC O-deethylation KM, enzyme 2B37v1): 23.5 ± 2 µM | kcat for 7-EFC-O-deethylation greater than that of 2B1 ([14]; 2B37v2 vs 2B1): 2 fold | 7-EFC O-deethylation kcat ([14]; enzyme 2B37v2): 14.5 ± 8.3 min^−^1 | Km ([14]; read-out: 7-EFC O-deethylation KM, enzyme 2B37v2): 20 ± 4.2 µM | decrease in 7-EFC catalytic efficiency ([15]; 2B37v2 R262K vs 2B37v2): 85% | 7-EFC O-deethylation kcat ([15]; enzyme 2B37v2 R262K): 2.0 ± 0.1 min^−^1 | Km ([15]; read-out: 7-EFC O-deethylation KM, enzyme 2B37v2 R262K): 20.3 ± 2.8 µM | 7-EFC O-deethylation kcat [16]: 20.8 ± 2.8 min^−^1 | Km [16, 29]: 32.5 ± 4.4 µM | O-dealkylation products [17]: not detected | decrease in 7-EFC kcat ([18]; 2B37v1 K262R vs 2B37v1): ~ 45% | reduction of 7-EFC catalytic efficiency ([18]; 2B37v1 K262R vs 2B37v1): ~ 35% | 7-EFC O-deethylation kcat ([18]; enzyme 2B37v1 K262R): 5.4 ± 0.2 min^−^1 | Km ([18]; read-out: 7-EFC O-deethylation KM, enzyme 2B37v1 K262R): 19 ± 2.3 µM | 7-EFC O-deethylation kcat [19]: 22.3 ± 2.0 min^−^1 | Km [19, 29]: 23.9 ± 3.6 µM

COC(=O)[C@H](c1ccccc1Cl)N1CCc2sccc2C1 [clopidogrel]
KS [20]: low micromolar | maximal increase in HSP450 content upon binding [20]: 2.6%

CN[C@H]1CC[C@@H](c2ccc(Cl)c(Cl)c2)c2ccccc21 [sertraline]
maximal increase in HSP450 content upon binding [20]: 0.8%

Clc1ccccc1CN1CCc2sccc2C1 [ticlopidine]
KS [20]: low micromolar | maximal increase in HSP450 content upon binding [20]: 2.3%

(+)-α-pinene
Kd [21]: 1270 ± 490 nM | Kd [22]: 910 ± 70 nM | log P [23]: 4.44 | Kd [24]: 9330 ± 760 nM | (+)-α-pinene spectral binding %HSP450 Max Δ ([25]; maximum change in high-spin P450 content, enzyme 2B1): 48.7 ± 1.3% | difference spectra type induced ([25]; peak ~388 nm, trough ~420 nm, represented with 2B1, seen with each enzyme): Type I | Kd ([25]; read-out: (+)-α-pinene spectral binding KS, enzyme 2B1, 25 °C): 870 ± 80 nM | Kd [26]: 580 ± 40 nM

rat 2B1 (Rattus norvegicus; E2A/G22K/H23K/K25S/N29K/P24T/R27K)
Km [27]: 32.4 ± 4.9 µM | kcat [27]: 0.115 ± 0.02 s⁻¹ | kcat/Km [27]: 3500 M⁻¹ s⁻¹
